This passage reports selectivity ratio and IC50 results from ChEMBL document CHEMBL1926596, “Synthesis and antimalarial evaluation of novel isocryptolepine derivatives” (Bioorg Med Chem, 2011).

Structures can show the parent of a compound that is named as a salt.

The IC50 is the point on the concentration scale where inhibition reaches its midpoint.

System in one data set: not listed separately
The experiment in a line: Selectivity index, ratio of IC50 for mouse 3T3 cells to IC50 for chloroquine-resistant Plasmodium falciparum W2mef. The conditions noted are these: read-out: Ratio IC50. It counts as toxicity, cell-based, NIH3T3. In outline:
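The ratio uses the W2mef antiplasmodial IC50 and the IC50 in 3T3 mouse embryonic fibroblasts. Cells were seeded 24 h earlier at 7500/well on 1% gelatine, 37 °C, 5% CO2. Serial dilutions were added in quadruplicate with a vehicle control for 48 h. MTT (1 mg/mL, 60 min, 37 °C) was solubilised in DMSO and read at 595 nm. IC50 came from nonlinear regression after DMSO correction, with at least 3 runs.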
Take `Cn1cc2c3ccccc3nc-2c2ccc(Cl)cc21`: the selectivity ratio is 7.3.

On to `Cc1ccc2c3cn(C)c4ccccc4c-3nc2c1`, for which the selectivity ratio came out at 2.7.

As for `Cn1cc2c3cc(Br)ccc3nc-2c2ccccc21`, the selectivity ratio came to 11.

For `Cn1cc2c3cc(Br)ccc3nc-2c2cc(Cl)ccc21`, the selectivity ratio was found to be 106.

For the compound `Cn1cc2c3cc(Br)ccc3nc-2c2cc(Br)ccc21`, the selectivity ratio was 23.

`Cn1cc2c3cc(Br)ccc3nc-2c2ccc(Cl)cc21`: the selectivity ratio is 26.

With `Cc1cc2nc3c4ccccc4n(C)cc-3c2cc1Br`, the selectivity ratio is 19.

Regarding `Cn1cc2c3cc(Cl)ccc3nc-2c2ccccc21`, the selectivity ratio is 9.6.

As for `Cn1cc2c3ccccc3nc-2c2ccccc21` [ISOCRYPTOLEPINE HYDROCHLORIDE], the selectivity ratio was determined as 1.9.

A further data set concerns Plasmodium falciparum. The experiment in a line: Antimalarial activity against chloroquine-sensitive Plasmodium falciparum 3D7 infected in human erythrocytes assessed as inhibition of [3H]hypoxanthine incorporation after 48 hrs by beta liquid scintillation counting method. Type of data set: functional, organism-based.
Details: not given
In outline: (§1)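 Hydrochloride salts, from DMSO/water stocks (final DMSO <0.05%), added in triplicate to parasites cultured in RPMI 1640 HEPES with L-glutamine, gentamicin, hypoxanthine and 10% pooled human plasma at 37 °C under 3–9% oxygen. Radiolabel was added, then 48 h incubation, freeze-thaw, filtermat harvest and scintillation counting. Uninfected and infected drug-free controls were included. IC50 came from nonlinear regression of log-dose–response curves, with at least 3 separate runs.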
Consider `Cn1cc2c3ccccc3nc-2c2ccc(Cl)cc21`, for which the 50% inhibitory concentration (IC50) is 130 nM.

Take `Cc1ccc2c3cn(C)c4ccccc4c-3nc2c1`: the 50% inhibitory concentration (IC50) is 448 nM.

For `Cn1cc2c3cc(Br)ccc3nc-2c2ccccc21`, the 50% inhibitory concentration (IC50) is 85 nM.

Take `Cn1cc2c3cc(Br)ccc3nc-2c2cc(Cl)ccc21`: the half-inhibitory concentration (IC50) was determined as 57 nM.

Turning to `Cn1cc2c3cc(Br)ccc3nc-2c2cc(Br)ccc21`, the half-maximal inhibitory concentration (IC50) is 127 nM.

As for `Cn1cc2c3cc(Br)ccc3nc-2c2ccc(Cl)cc21`, the IC50 was 50 nM.

With `Cc1cc2nc3c4ccccc4n(C)cc-3c2cc1Br`, the IC50 was determined as 62 nM.

As for `Cn1cc2c3cc(Cl)ccc3nc-2c2ccccc21`, the 50% inhibitory concentration (IC50) turned out to be 117 nM.

Turning to `Cn1cc2c3ccccc3nc-2c2ccccc21` [ISOCRYPTOLEPINE HYDROCHLORIDE], the half-inhibitory concentration (IC50) came to 665 nM.

For another data set, the system named is NIH3T3. The experiment in a line: Cytotoxicity against mouse 3T3 cells after 48 hrs by MTT assay. Type of data set: cell-based. The conditions noted are these: NIH3T3, 48 h. In outline: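 Cells seeded at 7500 per well on 1% gelatine-coated plates 24 h before testing (37 °C, 5% CO2, humidified). Test agents given as hydrochloride salts in DMSO/water stocks, diluted in RPMI, serially diluted, added in quadruplicate, with vehicle and drug-free controls. After 48 h, MTT (1 mg/mL in RPMI) for 60 min, DMSO solubilisation, absorbance 595 nm. At least three separate runs; IC50 by non-linear regression after DMSO correction.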
A general note: Tetrazolium dyes change colour on reduction, which living cells bring about.
Regarding `Cn1cc2c3ccccc3nc-2c2ccc(Cl)cc21`, the concentration for half-maximal inhibition (IC50) was 2260 nM.

`Cc1ccc2c3cn(C)c4ccccc4c-3nc2c1`: half-maximal inhibition (IC50) was put at 2070 nM.

`Cn1cc2c3cc(Br)ccc3nc-2c2ccccc21`: the IC50 was determined as 1970 nM.

The compound `Cn1cc2c3cc(Br)ccc3nc-2c2cc(Cl)ccc21` yielded a 50% inhibitory concentration (IC50) of 9000 nM.

In turn, `Cn1cc2c3cc(Br)ccc3nc-2c2cc(Br)ccc21` showed a 50% inhibitory concentration (IC50) of 2580 nM.

Consider `Cn1cc2c3cc(Br)ccc3nc-2c2ccc(Cl)cc21`, for which the IC50 was determined as 2640 nM.

With `Cc1cc2nc3c4ccccc4n(C)cc-3c2cc1Br`, the IC50 came out at 2500 nM.

`Cn1cc2c3cc(Cl)ccc3nc-2c2ccccc21` had a 50% inhibitory concentration (IC50) of 2100 nM.

The compound `CCN(CC)CCCC(C)Nc1ccnc2cc(Cl)ccc12` (centres undefined) [CHLOROQUINE] registered an IC50 of 72000 nM.

Regarding `Cn1cc2c3ccccc3nc-2c2ccccc21` [ISOCRYPTOLEPINE HYDROCHLORIDE], inhibition was half-maximal at 2190 nM (IC50).

For the next data set, the system named is Plasmodium falciparum. The experiment in a line: Antimalarial activity against chloroquine-resistant Plasmodium falciparum W2mef infected in human erythrocytes assessed as inhibition of [3H]hypoxanthine incorporation after 48 hrs by beta liquid scintillation counting method. It counts as functional, organism-based.
Details: not given
In outline:
as §1
In the case of `Cn1cc2c3ccccc3nc-2c2ccc(Cl)cc21`, the half-inhibitory concentration (IC50) turned out to be 316 nM.

As to `Cc1ccc2c3cn(C)c4ccccc4c-3nc2c1`, the 50% inhibitory concentration (IC50) is 760 nM.

In the case of `Cn1cc2c3cc(Br)ccc3nc-2c2ccccc21`, the half-maximal inhibitory concentration (IC50) is 184 nM.

Consider `Cn1cc2c3cc(Br)ccc3nc-2c2cc(Cl)ccc21`, for which the IC50 is 85 nM.

In the case of `Cn1cc2c3cc(Br)ccc3nc-2c2cc(Br)ccc21`, the 50% inhibitory concentration (IC50) was found to be 112 nM.

On to `Cn1cc2c3cc(Br)ccc3nc-2c2ccc(Cl)cc21`, for which the half-maximal inhibitory concentration (IC50) turned out to be 100 nM.

In the case of `Cc1cc2nc3c4ccccc4n(C)cc-3c2cc1Br`, the IC50 worked out at 131 nM.

For the compound `Cn1cc2c3cc(Cl)ccc3nc-2c2ccccc21`, the IC50 turned out to be 218 nM.

In the case of `Cn1cc2c3ccccc3nc-2c2ccccc21` [ISOCRYPTOLEPINE HYDROCHLORIDE], the concentration for half-maximal inhibition (IC50) turned out to be 1180 nM.

Consider `CCCCN(CCCC)CC(O)c1cc(Cl)cc2c1-c1ccc(Cl)cc1/C2=C/c1ccc(Cl)cc1` (centres undefined) [LUMEFANTRINE], for which the half-inhibitory concentration (IC50) came to 56 nM.

For another data set, the system named is Plasmodium falciparum. The experiment in a line: Antimalarial activity against Plasmodium falciparum K1. It counts as functional, organism-based.
Details: not given
Regarding `Cn1c2c3cc(Br)ccc3nc-2cc2cc(Br)ccc21`, half-maximal inhibition (IC50) was put at 49 nM.
